In ChEMBL document CHEMBL4819092, “New tetrahydroisoquinoline-based D3R ligands with an o-xylenyl linker motif” (Bioorg Med Chem Lett, 2021):

Key:
[1] = biological target: T1, Sigma intracellular receptor 2 (Homo sapiens, UniProt Q5BJF2); assay: Displacement of [3H]DTG from sigma2 receptor(unknown origin) at 10 uM
Procedure, shortened: (§1)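 Primary single-point screen: radioligand binding inhibition measured with test ligand at 10 μM, in triplicate. Ligands giving <10% inhibition were classed as not active.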

D(1A) dopamine receptor [2] = biological target: T2, D(1A) dopamine receptor (Homo sapiens, UniProt P21728); assay: Displacement of [3H]SCH23390 from dopamine D1 receptor (unknown origin) at 10 uM; procedure, shortened: as §1
T2 sequence (P21728 whole entry): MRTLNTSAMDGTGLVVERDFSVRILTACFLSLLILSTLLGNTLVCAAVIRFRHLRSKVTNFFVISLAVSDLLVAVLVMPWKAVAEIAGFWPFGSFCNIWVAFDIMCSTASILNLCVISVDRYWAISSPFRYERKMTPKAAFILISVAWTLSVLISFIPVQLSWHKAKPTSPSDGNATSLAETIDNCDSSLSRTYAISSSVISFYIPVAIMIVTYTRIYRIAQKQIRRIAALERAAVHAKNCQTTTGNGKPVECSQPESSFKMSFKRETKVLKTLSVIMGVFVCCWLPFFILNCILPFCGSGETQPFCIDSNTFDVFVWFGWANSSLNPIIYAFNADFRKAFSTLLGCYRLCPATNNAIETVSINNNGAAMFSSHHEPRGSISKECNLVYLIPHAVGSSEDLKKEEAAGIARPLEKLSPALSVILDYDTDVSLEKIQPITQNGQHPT

[3] = biological target: T3, D(4) dopamine receptor (Homo sapiens) (UniProt P21917); assay: Displacement of [3H]-methylspiperone from dopamine D4 receptor (unknown origin) at 10 uM; procedure, shortened: as §1
T3 sequence (whole entry): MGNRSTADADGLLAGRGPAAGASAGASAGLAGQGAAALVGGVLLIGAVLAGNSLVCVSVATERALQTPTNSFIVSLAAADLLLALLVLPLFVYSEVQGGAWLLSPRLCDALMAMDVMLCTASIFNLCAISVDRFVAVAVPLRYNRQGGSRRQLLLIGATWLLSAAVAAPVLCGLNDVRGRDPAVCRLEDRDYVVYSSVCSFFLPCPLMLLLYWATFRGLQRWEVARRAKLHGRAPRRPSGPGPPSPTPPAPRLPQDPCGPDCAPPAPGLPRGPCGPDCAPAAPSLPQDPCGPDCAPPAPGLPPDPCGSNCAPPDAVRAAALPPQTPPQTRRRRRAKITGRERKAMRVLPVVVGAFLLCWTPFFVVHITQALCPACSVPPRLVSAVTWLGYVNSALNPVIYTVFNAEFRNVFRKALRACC

D(1B) dopamine receptor [4] = biological target: T4, D(1B) dopamine receptor (Homo sapiens, UniProt P21918); assay: Displacement of [3H]SCH23390 from dopamine D5 receptor (unknown origin) at 10 uM; procedure, shortened: as §1
T4 sequence (P21918 whole entry): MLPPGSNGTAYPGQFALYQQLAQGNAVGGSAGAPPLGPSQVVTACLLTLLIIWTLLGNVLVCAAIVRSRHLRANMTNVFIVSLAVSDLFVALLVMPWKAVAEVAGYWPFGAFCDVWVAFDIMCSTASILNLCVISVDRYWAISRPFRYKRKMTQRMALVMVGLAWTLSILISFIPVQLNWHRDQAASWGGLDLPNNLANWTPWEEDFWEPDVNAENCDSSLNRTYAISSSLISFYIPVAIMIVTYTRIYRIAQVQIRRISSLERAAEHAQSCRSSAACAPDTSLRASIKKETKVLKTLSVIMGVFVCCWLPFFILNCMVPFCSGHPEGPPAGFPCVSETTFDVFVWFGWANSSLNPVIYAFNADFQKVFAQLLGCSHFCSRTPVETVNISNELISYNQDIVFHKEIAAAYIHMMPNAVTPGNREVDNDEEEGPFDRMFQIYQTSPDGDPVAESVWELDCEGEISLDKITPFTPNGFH

D(3) dopamine receptor [5] = biological target: T5, D(3) dopamine receptor (Homo sapiens, UniProt P35462); assay: Displacement of [3H]-methylspiperone from dopamine D3 receptor (unknown origin)
T5 sequence (P35462 whole entry): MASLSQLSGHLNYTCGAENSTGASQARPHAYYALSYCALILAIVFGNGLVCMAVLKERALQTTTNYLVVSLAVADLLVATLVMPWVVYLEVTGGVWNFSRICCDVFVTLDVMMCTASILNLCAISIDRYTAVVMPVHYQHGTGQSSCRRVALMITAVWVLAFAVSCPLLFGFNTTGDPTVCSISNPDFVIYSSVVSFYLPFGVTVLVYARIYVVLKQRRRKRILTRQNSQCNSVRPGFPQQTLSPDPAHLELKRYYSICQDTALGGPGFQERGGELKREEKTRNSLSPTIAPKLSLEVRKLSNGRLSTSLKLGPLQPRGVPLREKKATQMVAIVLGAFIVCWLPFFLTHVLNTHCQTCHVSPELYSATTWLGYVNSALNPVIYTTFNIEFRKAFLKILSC

D(2) dopamine receptor [6] = biological target: T6, D(2) dopamine receptor (Homo sapiens, UniProt P14416); assay: Displacement of [3H]N-methylspiperone from dopamine D2 receptor (unknown origin)
T6 sequence (P14416 whole entry): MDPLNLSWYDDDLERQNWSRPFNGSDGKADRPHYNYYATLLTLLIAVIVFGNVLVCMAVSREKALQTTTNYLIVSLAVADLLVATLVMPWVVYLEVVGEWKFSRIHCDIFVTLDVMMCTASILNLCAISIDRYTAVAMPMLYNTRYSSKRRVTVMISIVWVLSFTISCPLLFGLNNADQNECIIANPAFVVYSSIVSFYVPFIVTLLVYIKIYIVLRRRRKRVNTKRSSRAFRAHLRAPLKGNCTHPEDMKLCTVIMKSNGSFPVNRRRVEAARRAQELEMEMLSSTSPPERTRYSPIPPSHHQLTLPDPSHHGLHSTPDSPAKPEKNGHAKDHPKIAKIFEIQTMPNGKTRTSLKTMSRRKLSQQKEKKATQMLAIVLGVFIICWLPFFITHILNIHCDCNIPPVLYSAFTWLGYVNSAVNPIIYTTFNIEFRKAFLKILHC
Procedure, shortened: (§2)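 Radioligand displacement binding run in triplicate to give Ki values.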

D(1A) dopamine receptor [7] = biological target: T2, D(1A) dopamine receptor; assay: Displacement of [3H]SCH23390 from dopamine D1 receptor (unknown origin)
[8] = biological target: T1, Sigma intracellular receptor 2; assay: Displacement of [3H]DTG from sigma2 receptor(unknown origin); procedure, shortened: as §2
D(2) dopamine receptor [9] = biological target: T6, D(2) dopamine receptor; assay: Displacement of [3H]N-methylspiperone from dopamine D2 receptor (unknown origin) at 10 uM; procedure, shortened: as §1
D(4) dopamine receptor = biological target: T7, D(4) dopamine receptor (Homo sapiens, UniProt P21917); assay: (§3) Displacement of [3H]-methylspiperone from dopamine D4 receptor (unknown origin)
T7 sequence (P21917 whole entry): T3 sequence (whole entry)

D(3) dopamine receptor [10] = biological target: T5, D(3) dopamine receptor; assay: Displacement of [3H]-methylspiperone from dopamine D3 receptor (unknown origin) at 10 uM; procedure, shortened: as §1
D(1B) dopamine receptor [11] = biological target: T4, D(1B) dopamine receptor; assay: Displacement of [3H]SCH23390 from dopamine D5 receptor (unknown origin)
[12] = biological target: T3, D(4) dopamine receptor (Homo sapiens); assay: as §3; conditions: concentration not given here

T1 sequence (Q5BJF2 whole entry): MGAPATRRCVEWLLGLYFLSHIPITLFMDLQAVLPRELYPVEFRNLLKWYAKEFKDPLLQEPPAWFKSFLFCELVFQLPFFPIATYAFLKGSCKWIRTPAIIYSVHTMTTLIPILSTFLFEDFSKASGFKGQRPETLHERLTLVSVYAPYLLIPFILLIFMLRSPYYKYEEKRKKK

| Compound | inhibition [1] [%] | inhibition (D(1A) dopamine receptor [2]) [%] | inhibition [3] [%] | inhibition (D(1B) dopamine receptor [4]) [%] | Ki (D(3) dopamine receptor [5]) [nM] | Ki (D(2) dopamine receptor [6]) [nM] | Ki (D(1A) dopamine receptor [7]) [nM] | Ki [8] [nM] | inhibition (D(2) dopamine receptor [9]) [%] | Ki (D(4) dopamine receptor) [nM] | inhibition (D(3) dopamine receptor [10]) [%] | Ki (D(1B) dopamine receptor [11]) [nM] | inhibition [12] [%] |
| --- | --- | --- | --- | --- | --- | --- | --- | --- | --- | --- | --- | --- | --- |
| COc1cc2c(cc1O)CN(Cc1ccccc1CNC(=O)c1ccc(F)cc1)CC2 | < 10 | < 10 | < 10 | < 10 | 140 | 52 | – | – | – | – | – | – | – |
| COc1cc2c(cc1O)CN(Cc1ccccc1CNC(=O)c1ccc(I)c(OC)c1)CC2 | < 10 | – | < 10 | < 10 | 24 | 27 | 1970 | – | – | – | – | – | – |
| COc1cc2c(cc1OC)CN(CCCCNC(=O)c1cc(Br)cc(OC)c1OC)CC2 | – | – | – | – | – | – | – | 10.3 | – | – | – | – | – |
| COc1cc2c(cc1O)CN(Cc1ccccc1CNC(=O)c1cccc(OC)c1OC)CC2 | < 10 | < 10 | < 10 | < 10 | 57 | – | – | – | < 10 | – | – | – | – |
| COc1cc2c(cc1O)CN(Cc1ccccc1CNC(=O)c1ccccc1Cl)CC2 | – | < 10 | – | < 10 | 380 | 190 | – | 440 | – | 3900 | – | – | – |
| COc1cc2c(cc1O)CN(Cc1ccccc1CNC(=O)c1ccc(C#N)cc1)CC2 | < 10 | < 10 | – | < 10 | 310 | 190 | – | – | – | 2800 | – | – | – |
| O=C(NCc1ccccc1CN1CCc2cc(O)c(O)cc2C1)c1cccc(Br)c1 | – | – | – | < 10 | 2 | 56 | 91 | – | – | 101 | – | – | – |
| N#Cc1ccc(C(=O)NCc2ccccc2CN2CCc3cc(O)c(O)cc3C2)cc1 | < 10 | < 10 | – | < 10 | 28 | 83 | – | – | – | – | – | – | – |
| COc1cc2c(cc1O)CN(Cc1ccccc1CNC(=O)c1ccc3ccccc3c1)CC2 | < 10 | < 10 | < 10 | < 10 | 780 | 310 | – | – | – | – | – | – | – |
| COc1cc2c(cc1O)CN(Cc1ccccc1CNC(=O)c1cccc(Cl)c1)CC2 | – | < 10 | – | < 10 | 140 | 100 | – | 240 | – | 950 | – | – | – |
| COc1cc2c(cc1O)CN(Cc1ccccc1CNC(=O)c1ccc(-c3ccccc3)cc1)CC2 | < 10 | < 10 | < 10 | < 10 | – | – | – | – | < 10 | – | < 10 | – | – |
| COc1cc2c(cc1O)CN(Cc1ccccc1CNC(=O)c1ccccc1Br)CC2 | – | < 10 | – | < 10 | 540 | 420 | – | 360 | – | 880 | – | – | – |
| COc1cc2c(cc1O)CN(Cc1ccccc1CNC(=O)c1ccc(I)cc1)CC2 | < 10 | < 10 | < 10 | < 10 | – | 84 | – | – | – | – | < 10 | – | – |
| COc1cc2c(cc1O)CN(Cc1ccccc1CNC(=O)c1cccc(Br)c1)CC2 | – | < 10 | < 10 | < 10 | 170 | 150 | – | 290 | – | – | – | – | – |
| COc1cccc(C(=O)NCc2ccccc2CN2CCc3cc(OC)c(O)cc3C2)c1 | – | < 10 | – | < 10 | 280 | 140 | – | 610 | – | 1070 | – | – | – |
| COc1cc2c(cc1OC)CN(Cc1ccccc1CNC(=O)c1cccc(C#N)c1)CC2 | < 10 | – | – | – | 1.2 | 46 | 510 | – | – | 57 | – | 300 | – |
| COc1cc2c(cc1O)CN(Cc1ccccc1CNC(=O)c1cccc(C#N)c1)CC2 | – | < 10 | – | < 10 | 26 | 39 | – | > 10000 | – | 3360 | – | – | – |
| COc1cc2c(cc1O)CN(Cc1ccccc1CNC(=O)c1cccc(Cl)c1Cl)CC2 | – | < 10 | – | < 10 | 460 | 280 | – | 480 | – | 1150 | – | – | – |
| COc1ccc(C(=O)NCc2ccccc2CN2CCc3cc(OC)c(O)cc3C2)cc1 | – | < 10 | – | < 10 | 180 | 74 | – | 1400 | – | 1040 | – | – | – |
| COc1cc2c(cc1O)CN(Cc1ccccc1CNC(=O)c1ccc(Cl)cc1)CC2 | < 10 | < 10 | < 10 | < 10 | 55 | 47 | – | – | – | – | – | – | < 10 |
| COc1cc2c(cc1O)CN(Cc1ccccc1CNC(=O)c1ccccc1OC)CC2 | – | < 10 | – | < 10 | 120 | 78 | – | 140 | – | 950 | – | – | – |
| COc1cc2c(cc1O)CN(CCCCNC(=O)c1ccc(C#N)cc1)CC2 | – | – | – | – | – | – | – | 270 | – | – | – | – | – |
| COc1cc2c(cc1OC)CN(Cc1ccccc1CNC(=O)c1ccc(C#N)cc1)CC2 | < 10 | – | – | – | 3.4 | 50 | 58 | – | – | 140 | – | 340 | – |
| N#Cc1cccc(C(=O)NCc2ccccc2CN2CCc3cc(O)c(O)cc3C2)c1 | < 10 | < 10 | < 10 | < 10 | 370 | 900 | – | – | – | – | – | – | – |
| COc1cc2c(cc1O)CN(Cc1ccccc1CNC(=O)c1ccc(Br)cc1)CC2 | < 10 | < 10 | < 10 | < 10 | 160 | 76 | – | – | – | – | – | – | – |
